Test results published in ChEMBL document CHEMBL4325885, “Design, synthesis, and biological evaluation of novel phenol ether derivatives as non-covalent proteasome inhibitors” (Eur J Med Chem, 2019).

What was measured:
[1] = molecular target: T1, Proteasome Macropain subunit MB1 (Homo sapiens, UniProt P28074); test: Inhibition of human chymotrypsin-like activity of 20S constitutive proteasome using Suc-LLVY-AMC as substrate preincubated for 15 mins followed by substrate addition by fluorescence assay
T1 sequence (P28074 whole entry): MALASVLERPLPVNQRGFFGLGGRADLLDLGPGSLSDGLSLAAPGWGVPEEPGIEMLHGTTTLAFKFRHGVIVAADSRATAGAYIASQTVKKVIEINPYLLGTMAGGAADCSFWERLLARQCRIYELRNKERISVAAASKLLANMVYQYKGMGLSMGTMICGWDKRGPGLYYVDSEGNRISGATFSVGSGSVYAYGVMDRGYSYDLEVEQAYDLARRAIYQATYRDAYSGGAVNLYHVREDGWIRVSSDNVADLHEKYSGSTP

[2] = molecular target: T2, Proteasome Macropain subunit MB1 (Homo sapiens) (UniProt P28074); test: Inhibition of human chymotrypsin-like activity of 20S constitutive proteasome at 10 uM using Suc-LLVY-AMC as substrate preincubated for 15 mins followed by substrate addition by fluorescence assay relative to control
T2 sequence (whole entry): T1 sequence (P28074 whole entry)

HepG2 = test: Antiproliferative activity against human HepG2 cells after 72 hrs by MTT assay; assay type: functional, cell-based; conditions: HepG2, 72 h
In short: (§1)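 Cells kept at 37 °C, 5% CO2; HGC27 in RPMI-1640 and HepG2 in IMDM, each with 10% FBS and penicillin/streptomycin. Seeded at 1×10⁵ cells/well, then exposed to graded compound concentrations or 0.2% DMSO for 72 h. MTT (5 mg/mL) added for 4 h, formazan dissolved in DMSO, absorbance read at 570 nm. Inhibition = (A_control − A_sample)/A_control; IC50 from variable-slope sigmoidal fit.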

MV4-11 = test: Antiproliferative activity against human MV4-11 cells after 72 hrs by MTS/PMS assay; assay type: functional, cell-based; conditions: MV4-11, 72 h
In short: (§2)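 Cells kept at 37 °C, 5% CO2; RPMI 8226 and MM.1S in RPMI-1640, MV-4-11 in IMDM, each with 10% FBS and penicillin/streptomycin. Seeding per well: RPMI 8226 5×10³, MM.1S 3×10⁴, MV-4-11 8×10³. Graded compound concentrations or 0.2% DMSO for 72 h. MTS/PMS added for 2-4 h at 37 °C, OD read at 490 nm minus 690 nm background. IC50 from variable-slope sigmoidal fit.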

[3] = molecular target: T3, Proteasome subunit beta type-8 (Homo sapiens, UniProt P28062); test: Inhibition of 20S immunoproteasome LMP7 (unknown origin) using Ac-ANW-AMC as substrate preincubated for 15 mins followed by substrate addition by fluorescence assay
T3 sequence (P28062 whole entry): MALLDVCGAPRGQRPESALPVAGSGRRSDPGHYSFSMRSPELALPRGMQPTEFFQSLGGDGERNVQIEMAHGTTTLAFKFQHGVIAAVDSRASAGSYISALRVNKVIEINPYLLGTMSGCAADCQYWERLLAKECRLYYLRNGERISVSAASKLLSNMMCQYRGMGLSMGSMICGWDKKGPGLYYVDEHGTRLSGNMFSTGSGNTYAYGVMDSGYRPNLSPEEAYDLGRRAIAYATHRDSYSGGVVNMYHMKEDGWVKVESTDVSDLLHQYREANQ

MM1.S = test: Antiproliferative activity against human MM1S cells after 72 hrs by MTS/PMS assay; assay type: functional, cell-based; in short: as §2
[4] = Stability in human liver microsomes assessed as drug degradation at 1 uM measured within 30 mins in presence of NADPH by LC-MS/MS analysis; assay type: ADME, Microsome; conditions: read-out: Drug degradation
In short: (§3)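 Pooled human liver microsomes at 1.0 mg/mL protein in 0.1 M phosphate buffer saline pH 7.4 with 1 mM NADPH, preincubated 5 min at 37 °C. Reaction started by adding test compound at 1 μM, then incubated 0, 10, 20 or 30 min. Compound disappearance monitored.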

RPMI-8226 = test: Antiproliferative activity against human RPMI8226 cells after 72 hrs by MTS/PMS assay; assay type: functional, cell-based; conditions: RPMI-8226, 72 h; in short: as §2
HGC-27 = test: Antiproliferative activity against human HGC27 cells after 72 hrs by MTT assay; assay type: functional, cell-based; conditions: HGC-27, 72 h; in short: as §1
[5] = Stability in human liver microsomes at 1 uM measured after 30 mins in presence of NADPH by LC-MS/MS analysis; assay type: ADME, Microsome; conditions: 0.5 h; in short: as §3

IC50 [1] [µM] | Structure (SMILES) | further results
0.922 | CCCc1ccc(OCC(=O)N(CC(=O)Nc2ccc(C(F)(F)F)cc2)C(C)C)cc1 | 
0.952 | CCCc1ccc(OCC(=O)N(CC(=O)Nc2ccc(OC)cc2)C(C)C)cc1 | 
0.361 | CCCc1ccc(OCC(=O)N(CC(=O)Nc2ccc(C#N)cc2)C(C)C)cc1 | 
0.089 | CCCc1ccc(OCC(=O)N(CC(=O)Nc2ccnnc2)C(C)C)cc1 | 
0.28 | CCCc1ccc(OCC(=O)N(CC(=O)Nc2cncnc2)C(C)C)cc1 | 
0.395 | CCCc1ccc(OCC(=O)N(CC(=O)Nc2cnccn2)C(C)C)cc1 | 
0.1 | CCCc1ccc(OCC(=O)N(CC(=O)Nc2ccncc2)C(C)C)cc1 | 
0.836 | CCCc1ccc(OCC(=O)N(CC(=O)Nc2ccccn2)C(C)C)cc1 | 
5.91 | CCCc1ccc(OCC(=O)N(CC(=O)Nc2ccc3ccccc3c2)C(C)C)cc1 | 
2.01 | CCCc1ccc(OCC(=O)N(CC(=O)Nc2ccon2)C(C)C)cc1 | 
> 10 | CCCc1ccc(OCC(=O)N(CC(=O)Nc2ccccc2OC)C(C)C)cc1 | 
4.73 | CCCc1ccc(OCC(=O)N(CC(=O)Nc2ccc(OC)c(OC)c2)C(C)C)cc1 | 
2 | CCCc1ccc(OCC(=O)N(CC(=O)Nc2cccc(OC)c2)C(C)C)cc1 | 
1.2 | CCCc1ccc(OCC(=O)N(CC(=O)Nc2ccc(F)cc2)C(C)C)cc1 | 
1.68 | CCCc1ccc(OCC(=O)N(CC(=O)Nc2cccnc2)C(C)C)cc1 | Stability [5]: Stable; inhibition [2]: 58.2%
0.23 | CCCc1ccc(OCC(=O)N(CC(=O)Nc2ccc(S(C)(=O)=O)cc2)C(C)C)cc1 | IC50 (HepG2): 2.87 µM; IC50 (MV4-11): > 20 µM; IC50 [3]: > 10 µM; IC50 (MM1.S): > 20 µM; IC50 (RPMI-8226): > 20 µM; IC50 (HGC-27): 2.47 µM
3.86 | CCCc1ccc(OCC(=O)N(CC(=O)Nc2nncs2)C(C)C)cc1 | 
0.049 | CCCCc1ccc(OCC(=O)N(CC(=O)Nc2ccnnc2)C(C)C)cc1 | IC50 (HepG2): 3.91 µM; IC50 (MV4-11): > 20 µM; IC50 [3]: > 10 µM; Stability [5]: Stable; IC50 (MM1.S): > 20 µM; IC50 (RPMI-8226): > 20 µM; IC50 (HGC-27): 4.62 µM
1.11 | CCCc1ccc(OCC(=O)N(CC(=O)Nc2nc3ccc(OC)cc3s2)C(C)C)cc1 | 

Continued, compound first:

Structure (SMILES) | IC50 [1] [µM] | further results
CC(C)N(CC(=O)Nc1ccnnc1)C(=O)COc1ccc(Br)cc1 | 0.405 | 
CCCc1ccc(OCC(=O)N(CC(=O)NCc2cccnc2)C(C)C)cc1 |  | inhibition [2]: 1.16%
CCCc1ccc(OCC(=O)N(CCNC(=O)c2cccnc2)C(C)C)cc1 |  | inhibition [2]: 30.8%
CCCc1ccc(OCC(=O)N(CCNC(=O)Nc2cccnc2)C(C)C)cc1 |  | inhibition [2]: 13.8%
COC(=O)Cc1ccc(OCC(=O)N(CC(=O)Nc2ccnnc2)C(C)C)cc1 | 1.56 | 
CCCc1ccc(OCC(=O)N(CCC(=O)NCc2cccnc2)C(C)C)cc1 |  | inhibition [2]: 12.7%
CCCCCc1ccc(OCC(=O)N(CC(=O)Nc2ccnnc2)C(C)C)cc1 | 0.064 | 
CC(C)N(CC(=O)Nc1ccnnc1)C(=O)COc1ccc(C(F)(F)F)cc1 | 0.952 | 
CCCc1ccc(OCC(=O)N(CCC(=O)Nc2cccnc2)C(C)C)cc1 |  | inhibition [2]: 15.5%
CCCc1ccc(OCC(=O)N(CCNC(=O)NCc2cccnc2)C(C)C)cc1 |  | inhibition [2]: 38.7%
CCc1ccc(OCC(=O)N(CC(=O)Nc2ccnnc2)C(C)C)cc1 | 0.243 | 
CCOc1ccc(OCC(=O)N(CC(=O)Nc2ccnnc2)C(C)C)cc1 | 0.259 | 
CCCc1ccc(OCC(=O)N(Cc2nc(-c3cccnc3)no2)C(C)C)cc1 | 0.092 | IC50 (HepG2): 2.95 µM; IC50 (MV4-11): > 20 µM; IC50 [3]: > 10 µM; IC50 (MM1.S): > 20 µM; inhibition [2]: 80.2%; metabolised at 0.5 h, 1 µM [4]: > 50%; IC50 (RPMI-8226): > 20 µM; IC50 (HGC-27): 3.35 µM
Cc1ccc(OCC(=O)N(CC(=O)Nc2ccnnc2)C(C)C)cc1 | 0.481 | 
CC(C)Cc1ccc(OCC(=O)N(CC(=O)Nc2ccnnc2)C(C)C)cc1 | 0.118 | 
COc1ccc(OCC(=O)N(CC(=O)Nc2ccnnc2)C(C)C)cc1 | 0.579 | 
CC(C)N(CC(=O)Nc1ccnnc1)C(=O)COc1ccc(CCO)cc1 | 0.968 | 
